# Runt-CBFb FRET = blocks binding of human RUNX1 Runt domain to CBFb. Q01196+Q13951. Cerulean-Runt/Venus-CBFb FRET ratio 530/480, 1 h. inhibition, % at 20 µM. 0.46% of 220,000 active. AID 1496;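 active means inhibition over about 50% at 20 µM in the single-dose screen, limit read from the data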;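 further: 0% = DMSO wells and 100% = excess unlabeled CBFb competitor control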
# Target sequence (Q01196 whole entry, looked up, the tested form may be a part): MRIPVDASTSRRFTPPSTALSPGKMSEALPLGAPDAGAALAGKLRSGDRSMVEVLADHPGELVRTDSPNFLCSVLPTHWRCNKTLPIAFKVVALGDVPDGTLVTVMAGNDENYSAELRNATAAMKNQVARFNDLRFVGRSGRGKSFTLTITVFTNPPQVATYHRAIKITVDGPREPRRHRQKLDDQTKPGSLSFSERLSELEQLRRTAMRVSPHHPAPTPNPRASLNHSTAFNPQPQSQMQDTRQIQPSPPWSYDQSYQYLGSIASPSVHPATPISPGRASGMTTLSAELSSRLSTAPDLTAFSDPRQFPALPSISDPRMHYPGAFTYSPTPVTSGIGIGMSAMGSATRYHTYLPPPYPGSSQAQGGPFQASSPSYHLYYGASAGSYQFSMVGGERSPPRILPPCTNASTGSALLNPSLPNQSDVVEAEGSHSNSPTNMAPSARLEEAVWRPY
# Target sequence (Q13951 whole entry, looked up, the tested form may be a part): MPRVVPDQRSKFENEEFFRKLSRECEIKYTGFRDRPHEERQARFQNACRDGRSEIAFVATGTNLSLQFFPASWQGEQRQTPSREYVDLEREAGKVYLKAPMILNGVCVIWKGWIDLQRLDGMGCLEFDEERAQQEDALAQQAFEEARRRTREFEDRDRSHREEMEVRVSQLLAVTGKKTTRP
#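 Assay system: Cerulean-tagged RUNX1 Runt domain (FRET donor) fusion protein / Amount: 100 nM each of Venus-CBFb and Cerulean-Runt domain / Medium: Tris buffer pH 7.5 with salts and BSA / Also added: Venus-CBFb 100 nM / Schedule: 1 h complex formation plus 1 h compound treatment, room temperature / Signal: FRET fluorescence / Read-out: loss of energy transfer signal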
# VIM-2 inhibitor = inhibitors of Pseudomonas aeruginosa VIM-2 metallo-beta-lactamase; 0.89% of 290,000 active; purified VIM-2, nitrocefin hydrolysis, epi-absorbance fluorescence; inhibition, % at 5.6 µM; AID 1527;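 active means inhibition above the mean of all tested compounds plus 3 SD, cutoff set per screening run, cut at about 7.5% in these data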;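 further: red hydrolysis product quenches plate fluorescence so inhibitors raise well fluorescence; 0% = enzyme with DMSO and 100% = DMSO without enzyme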
# IMP-1 inh = blocks Pseudomonas aeruginosa IMP-1 metallo-beta-lactamase; inhibition, % at 5.6 µM; 0.45% of 290,000 active; purified IMP-1, nitrocefin hydrolysis, epi-absorbance fluorescence; AID 1556;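 active means inhibition above the mean plus 3 SD of all compounds in the same screening run, cut at about 4.5% in these data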;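 further: 0% = IMP-1 with DMSO and 100% = DMSO wells lacking enzyme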
#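 assay system = purified recombinant IMP-1 metallo-beta-lactamase enzyme | schedule = 15 min preincubation plus 25 min reaction at 25 °C | signal = Epi-absorbance fluorescence, 480 nm excitation, 530 nm emission | read-out basis = percent inhibition from optical density relative to buffer-blank wells | controls = IMP-1 with DMSO as 0%, enzyme-free DMSO as 100%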
# RanGTP-Impb inh = inhibitors of RanGTP-importin-beta interaction, primary screen, biochemical, FRET, CFP-Ran, YFP-importin-beta, homogeneous; inhibition, % (no concentration beside the values); cell-free CFP-Ran/YFP-importin-beta FRET ratio; 1.1% of 300,000 active; AID 2216;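 active means more than half of the replicate wells show a fall in the fluorescence ratio signal beyond about 16%, limit read from the data, passing the limit was not always enough; inconclusive means exactly half of the replicate wells pass the set limit; inactive means fewer than half of replicates pass the limit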;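 further: 0% = DMSO wells and 100% = Ran loaded with GDP instead of GTP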
# Runt-SMMHC FRET = inhibitors of human RUNX1 Runt domain binding to CBFb-SMMHC; 0.74% of 220,000 active; AID 1434; Cerulean-Runt/Venus-CBFb-SMMHC FRET ratio 530/480, 1 h; inhibition, % at 20 µM;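 active means mean inhibition across duplicate retests at 20 µM reaching about 50%, limit read from the data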;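 further: 0% = DMSO wells and 100% = wells with excess untagged CBFb-SMMHC; inhibitors lower the FRET ratio by blocking Runt binding to CBFb-SMMHC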
# Active calls of the source: *; ? = inconclusive; . = no result shown; ! = a repeat was not active. An excerpt weighted towards active compounds, which were near 2.6% of everything screened.
SMILES,Runt-CBFb FRET,VIM-2 inhibitor,IMP-1 inh,RanGTP-Impb inh,Runt-SMMHC FRET
CC(=O)c1ccc(OCCCC(=O)NCCc2ccc(C(F)(F)F)cc2)cc1,.,-1,0,-1,.
CCC(C)(C)n1nnnc1C(c1cc2ccc(OC)cc2[nH]c1=O)N1CCc2ccccc2C1 (stereo not drawn),-20,-2,-2,16*,-5
Cc1ccc(CNC(=O)c2cc3c(=O)n(C)c4ccccc4c3n2C)cc1,-2,0,-3,?,-4
CC(OC(=O)CCCN=C1NS(=O)(=O)c2ccccc21)C(=O)NC1CCCCC1C (stereo not drawn),.,-1,-3,3,.
CCCc1cc(=O)oc2cc(C)cc(OCC(=O)Nc3cccnc3)c12,.,12*,-5,-2,.
Cc1ccc(Cn2c(=N)c(C(=O)NCC3CCCO3)cc3c(=O)n4cccc(C)c4nc32)cc1 (stereo not drawn),.,3,-3,-3,.
CCN(CC)c1ccc(Nc2nc(N3CCOCC3)c3ccccc3n2)cc1,27,1,-8,-1,12
COc1ccc(-c2cc(=O)n(-c3nc4ccccc4[nH]3)[nH]2)cc1,6,-2,-3,56*,-7
Cc1noc(C)c1-c1ccc2nc[nH]c(=O)c2c1,.,.,.,-3,.
Cc1nn2c(-c3cccc(NC(=O)c4ccco4)c3)nnc2c2ccccc12,-4,9.8*,3,-3,-4
COCCCNC(=O)c1c(N)n(/N=C/c2cccs2)c2nc3ccccc3nc12,88*,-4,-2,11,58*
COC(=O)c1c(N)n(-c2ccc(NC(C)=O)cc2)c2nc3ccccc3nc12,28,-1,0,7,74*
O=c1oc2cc(O)ccc2cc1S(=O)(=O)c1ccccc1,.,-2,1,133*,.
COc1ccccc1CN(C)C(=O)c1sccc1-c1ccccc1,.,-2,-4,-3,.
COc1ccc2nc3cccc(OC)c3nc2c1,-6,7.7*,0,-10,-34
CC1=Nc2ccccc2/C1=C/c1nc(-c2ccc(C)s2)oc1O,-17,-2,-3,37*,-36
COc1cc(C2Nc3ccc4ccccc4c3C3=C2C(=O)CC(C)(C)C3)ccc1OC(C)C(=O)O (stereo not drawn),.,-2,-2,2,.
COC(=O)c1c(/N=C/N(C)C)sc2c1CCN(c1ncc(C(F)(F)F)cc1Cl)C2,5,-1,5.0*,9,58*
COC(=O)C1=CN(CCCN2CCCC2=O)C=C(C(=O)OC)C1c1ccccc1C(F)(F)F,10,-2,-4,116*,-16
Cc1c(NC(=O)c2cccnc2Cl)c(=O)n(-c2ccccc2)n1C,.,0,7.0*,6,.
CN(C)c1ncc(S(=O)(=O)c2ccccc2)c(N)n1,1,-1,-3,0,-10
N=c1oc2cc(O)ccc2cc1C(=O)Nc1ccccn1,20,1,-2,.,87*
O=C(Cc1cc(=O)[nH][nH]1)N/N=C/c1c(Cl)cccc1Cl,-2,2,7.5*!,2,-171
COc1ccc(Cc2nnc(SCC(=O)c3ccc4c(c3)NC(=O)CO4)o2)cc1,.,.,.,0,.
CC(C)(C)c1ccc(C(=O)NNc2cc(N3CCCCC3)nc(N3CCCCC3)n2)cc1,-10,-2,-2,5,-4
SMILES,Runt-CBFb FRET,VIM-2 inhibitor,IMP-1 inh,RanGTP-Impb inh,Runt-SMMHC FRET
CCOC(=O)c1cc(C(=O)OCC)c2ccccn2c1=O,97*,4,-2,66*,60*
Cn1c(C(=O)NCCN2CCN(c3ccccc3F)CC2)cc2c(=O)n(C)c3ccccc3c21,-8,8.8*,-1,5,-4
CCOC(=O)c1cc2c(=O)n3ccccc3nc2n(Cc2ccco2)c1=NC(=O)c1ccccc1OCC,74*,-1,-3,1,88*
O=C(c1ccc(S(=O)(=O)Nc2ccccc2F)cc1)N1CCN(c2ccccc2O)CC1,.,.,.,2,.
CCc1cc(C(=O)NCC2CCCO2)sc1C (stereo not drawn),.,-1,-1,3,.
CCCC(=O)N/N=C1\CS(=O)(=O)N(C)c2ccsc21,-2,-2,-4,5,6
CC(C)N1CCc2c(sc(NC(=O)Cc3ccccc3)c2C(N)=O)C1,.,-3,-1,140*,.
CN1C=CC2=C(C#N)C(N)C(C#N)(C#N)[C@H](c3ccccc3)[C@H]2C1 (stereo partly drawn),66*,2,-4,64*,79*
CCCCn1c(-c2cccs2)nc2nc3ccccc3nc21,19,-1,1,3,158*
Cc1ccn2c(=O)nc(SCC(=O)Nc3ccc4c(c3)OCCO4)nc2c1,.,.,.,7,.
O=C(CSc1nnc(-c2ccco2)o1)c1ccc[nH]1,1,-3,-3,1,-18
CCCS(=O)(=O)N1CCCC(C(=O)NCC2CCCO2)C1 (stereo not drawn),0,-4,4.9*,3,2
Cc1cccn2c(=O)c3cc(C(=O)NCc4ccco4)c(=N)n(C4CCCCC4)c3nc12,.,6,-1,130*,.
O=C1COc2ccc(C(=O)COC(=O)c3ncc(Cl)c(Cl)c3Cl)cc2N1,.,.,.,3,.
COc1ccccc1C(=O)NCCC(=O)NNC(=O)Cn1ccc(C(F)(F)F)n1,.,.,.,4,.
Cc1ccc(S(=O)(=O)c2cc3cc(Br)ccc3oc2=O)cc1,-8,-3,-4,3,-49
COc1ccc2c(c1OC)C(=O)OC2C1c2c(cc3c(c2OC)OCO3)CCN1C (stereo not drawn),-2,0,-3,-3,2
NC(=O)c1ccc(NC(=O)CCC(=O)c2cccs2)cc1,.,-4,5.0*,-2,.
Cc1cccc(NC2=NCC(=O)N2Cc2ccccc2)c1,0,-4,8.6*,2,-3
Clc1cccc(-c2csc(Nc3cccnc3)n2)c1,-3,-1,-1,2,1
N=c1c(S(=O)(=O)c2ccc(Br)cc2)cc2c(=O)n3ccccc3nc2n1Cc1ccco1,.,1,-2,4,.
Cc1cc(-c2n[nH]c(=S)n2/N=C/C(Cl)=C/c2ccccc2)n[nH]1,15,-1,-4,3,18
COc1ccc(C2=Nc3nc(-c4ccccc4)cn3C(c3ccc(OC)cc3)C2)cc1 (stereo not drawn),-73,-5,-2,28*,-97
Cc1nn(Cc2c(F)c(F)c(F)c(F)c2F)c(C)c1NC(=O)c1nn(C)c(C)c1Br,.,-1,-2,0,.
COc1ccc(S(=O)(=O)NCCCn2ccnc2)cc1C(C)(C)C,.,-1,-3,0,.
Cc1ccccc1NC(=O)CSc1nc(N)c(C#N)c(-c2cccs2)c1C#N,-3,-4,12*,2,-4
